Results: PMC5026420 (Science Advances, 2016)
Positions count from the first letter of the chain named. Where two headings read alike, the source gives them in different places.

How the values were obtained:
CckA_CA = target: T1, CckA_CA (Caulobacter vibrioides, UniProt Q9X688); test: ITC ligand binding to CckA_CA; design: species or system Caulobacter crescentus
T1 sequence (Q9X688 379-545): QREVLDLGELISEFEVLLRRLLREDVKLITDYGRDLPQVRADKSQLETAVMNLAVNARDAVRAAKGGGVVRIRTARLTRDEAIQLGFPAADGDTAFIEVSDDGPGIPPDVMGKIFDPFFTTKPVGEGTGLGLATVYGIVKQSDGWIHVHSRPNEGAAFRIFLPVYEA
Method in brief: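 Protein was expressed in E. coli Rosetta (DE3), induced with 0.1 mM IPTG at 22°C, and purified by Ni-NTA then gel filtration (30 mM Tris-HCl pH 7.5, 100 mM NaCl, 5 mM MgCl2). Isothermal titration calorimetry was run at 25 or 12°C, stirring 300 rpm, 200 s preinjection delay, 250 s recording interval. Data were fitted to a single-site model, refitted with N fixed at 1.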

CckA_ΔTM [1] = target: T2, CckA_ΔTM (Caulobacter vibrioides, UniProt Q9X688); test: CckA phosphorylation assay by autoradiography; assay type: biochemical, Caulobacter crescentus; conditions: for net CckA_ΔTM~P after addition of effector: ADP or c-di-GMP added after 30 min of incubation with 500 μM ATP
T2 sequence (Q9X688 72-691): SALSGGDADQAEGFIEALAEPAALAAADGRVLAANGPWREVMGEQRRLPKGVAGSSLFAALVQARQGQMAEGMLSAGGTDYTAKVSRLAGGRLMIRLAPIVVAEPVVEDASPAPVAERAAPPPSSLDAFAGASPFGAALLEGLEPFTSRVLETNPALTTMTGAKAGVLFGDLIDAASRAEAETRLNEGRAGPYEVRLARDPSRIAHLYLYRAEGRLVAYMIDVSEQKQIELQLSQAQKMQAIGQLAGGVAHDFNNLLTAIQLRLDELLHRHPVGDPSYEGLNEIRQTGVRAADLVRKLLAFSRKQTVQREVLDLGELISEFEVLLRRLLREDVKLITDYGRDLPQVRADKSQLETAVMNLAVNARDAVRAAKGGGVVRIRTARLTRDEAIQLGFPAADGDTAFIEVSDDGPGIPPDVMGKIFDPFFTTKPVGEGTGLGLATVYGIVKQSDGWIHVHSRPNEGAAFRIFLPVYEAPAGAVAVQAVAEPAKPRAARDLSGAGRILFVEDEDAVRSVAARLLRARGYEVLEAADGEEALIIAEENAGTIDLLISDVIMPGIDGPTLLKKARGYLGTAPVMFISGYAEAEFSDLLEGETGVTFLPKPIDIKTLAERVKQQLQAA
Method in brief: (§1)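 MBP-tagged CckA_ΔTM (residues S72–A691) or its point mutants are incubated at room temperature with 500 μM ATP plus 5 μCi γ32P-ATP. Further nucleotides are added at set times. Where applicable, ATP is converted to ADP with 1.5 U hexokinase and 5 mM D-glucose. Reactions are stopped in SDS sample buffer and run on 10% SDS gels. Wet gels are exposed to a phosphor screen (0.5–3 h) and scanned.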

CckA_ΔTM [2] = target: T2, CckA_ΔTM; test: Global fit of kinetic model to CckA_ΔTM phosphorylation progress curves; assay type: biochemical, Caulobacter crescentus; conditions: simulations; rate with which the data can be fit
Method in brief: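 Progress curves of net CckA_ΔTM~P come from radiolabelled ATP reactions, with ADP or c-di-GMP added to aliquots after 30 min. The curves were globally fitted to a kinetic model using standard first- and second-order reaction kinetics, set up as a system of coupled ordinary differential equations. Rate parameters such as kr are taken from that global fit.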

CckA_ΔTM G318A = target: T3, CckA_ΔTM G318A (Caulobacter vibrioides, UniProt Q9X688, G318A); test: CckA phosphorylation assay by autoradiography, G318A; assay type: biochemical, Caulobacter crescentus; conditions: 15 min of ATP incubation, 75 μM c-di-GMP
T3 sequence (Q9X688 72-691 G318A): T2 sequence (Q9X688 72-691) with G247A
Method in brief: as §1

CckA_ΔTM G515D = target: T4, CckA_ΔTM G515D (Caulobacter vibrioides, UniProt Q9X688, G515D); test: CckA phosphorylation assay by autoradiography, G515D; assay type: biochemical, Caulobacter crescentus; conditions: 15 min of ATP incubation, 75 μM c-di-GMP
T4 sequence (Q9X688 72-691 G515D): T2 sequence (Q9X688 72-691) with G444D
Method in brief: as §1

CckA_ΔTM Y514D = conditions: cited from earlier work
CckA_ΔTM W523A = conditions: cited from earlier work
CckA_ΔTM F539A = conditions: cited from earlier work

SMILES | Kd (CckA_CA; read-out: Kd, AMPPNP binding, - c-di-GMP, 12°C) [µM] | net CckA_ΔTM~P after addition of effector (CckA_ΔTM [1]) | rate of debinding (kr) (CckA_ΔTM [2]) | Kd (CckA_CA; read-out: Kd, c-di-GMP binding, Fig. 3C (in the presence of 5 mM ADP or AMPPNP)) [µM] | net CckA phosphorylation with effector present throughout (CckA_ΔTM [1]; 15 min of ATP incubation, 75 μM c-di-GMP) | response of net phosphorylation to c-di-GMP (CckA_ΔTM G318A) | response of net phosphorylation to c-di-GMP (in vitro phenotype) (CckA_ΔTM G515D) | c-di-GMP binding in UV-cross-linking experiments (CckA_ΔTM Y514D) | c-di-GMP binding in UV-cross-linking experiments (CckA_ΔTM W523A) | c-di-GMP binding in UV-cross-linking experiments (CckA_ΔTM F539A)
Nc1ncnc2c1ncn2[C@@H]1O[C@H](COP(=O)(O)OP(=O)(O)NP(=O)(O)O)[C@@H](O)[C@H]1O [AMPPNP] | ~10 | – | – | – | – | – | – | – | – | –
Nc1ncnc2c1ncn2[C@@H]1O[C@H](COP(=O)(O)OP(=O)(O)O)[C@@H](O)[C@H]1O [ADP, adenosine diphosphate] | – | dose-dependent boost in dephosphorylation | 10^−2 to 10^−3 s^−1 | – | – | – | – | – | – | –
Nc1nc2c(ncn2[C@@H]2O[C@@H]3COP(=O)(O)O[C@H]4[C@@H](O)[C@H](n5cnc6c(=O)[nH]c(N)nc65)O[C@@H]4COP(=O)(O)O[C@H]3[C@H]2O)c(=O)[nH]1 [c-di-GMP, cyclic di–guanosine monophosphate] | – | efficiently and rapidly dephosphorylated | – | ~20 | effectively blocked | virtually no response | identical to that of G318A | lack of c-di-GMP binding | lack of c-di-GMP binding | lack of c-di-GMP binding
